Active and inactive are the calls of the source. The rule behind the calls is not given here.
Legend:
[1] = Therapeutic index, ratio of CC50 for human A3.01 cells to IC50 for HIV1 infected in human A3.01 cells; format: cell-based; settings: A3.01 cells (uninfected for CC50; HIV1-infected for IC50)
Procedure, shortened: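 The index was calculated from A3.01 cytotoxicity data together with the IC50 for HIV-1 LAV replication in A3.01 cells. Replication was measured by supernatant reverse transcriptase assay 9 days post-infection on dose–response curves run in duplicate.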

[2] = system: Human immunodeficiency virus 1; test: Antiviral activity against HIV1 infected in human A3.01 cells assessed as inhibition of viral replication; format: functional, organism-based
Procedure, shortened: (§1)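 A3.01 T cells were infected with HIV-1 LAV in the presence of decreasing compound concentrations, lowered until viral replication reappeared. Virus in culture supernatants was measured by reverse transcriptase assay 9 days post-infection, the peak day for the untreated control. Replication was expressed as % of the untreated (concentration 0) control. Results are the mean and standard deviation of duplicate determinations, and IC50 was read from the dose–response curves.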

[3] = system: Human immunodeficiency virus 1; test: Antiviral activity against HIV1 infected in human A3.01 cells assessed as inhibition of viral replication at 1.5 ug/ml; format: functional
Procedure, shortened: (§2)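 A3.01 T lymphocytes were infected with HIV-1 LAV in the presence of compound at a single concentration, 1.5 or 0.5 μg/mL, chosen from the A3.01 cytotoxicity data. Supernatant virus was measured by reverse transcriptase assay, and inhibition was scored on the peak day of virus production. Controls were DMSO at a matching concentration, AZT at 10 and 20 μM, untreated infected cells and mock cells.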

[4] = system: Human immunodeficiency virus 1; test: Antiviral activity against HIV1 infected in human A3.01 cells assessed as complete inhibition of viral replication at 2.20 uM; format: functional, organism-based; procedure, shortened: as §1
[5] = system: Human immunodeficiency virus 1; test: Antiviral activity against HIV1 infected in human A3.01 cells assessed as complete inhibition of viral replication at 20 uM; format: functional, organism-based
Procedure, shortened: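 Human A3.01 T-lymphocytes infected with HIV-1 LAV strain while exposed to compound. Virus levels in culture supernatants measured by reverse transcriptase assay. Inhibition read on peak day of virus production, 9 days post-infection in the untreated control. Compared against untreated infected cells, DMSO vehicle at matching concentration, and uninfected mock cells.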

[6] = system: Human immunodeficiency virus 1; test: Antiviral activity against HIV1 infected in human A3.01 cells assessed as inhibition of viral replication at 0.5 ug/ml; format: functional; procedure, shortened: as §2
[7] = system: Human immunodeficiency virus 1; test: Antiviral activity against HIV1 infected in human A3.01 cells assessed as complete inhibition of viral replication at 1.50 uM; format: functional, organism-based; procedure, shortened: as §1

Row | Structure (SMILES) | selectivity ratio [1] | IC50 [2] [nM] | inhibition at 1.5 µg/mL [3] [%] | inhibition [4] | inhibition [5] | inhibition at 0.5 µg/mL [6] [%] | inhibition [7]
1 | O=C1C[C@H](O)[C@@H]2c3c(ccc(O)c31)-c1ccc(O)c3c1[C@@]2(O)CCC3=O [ALTERTOXIN I] | 3 | 1420 | 97 | Active | – | – | –
2 | Cc1cn([C@H]2C[C@H](N=[N+]=[N-])[C@@H](CO)O2)c(=O)[nH]c1=O | – | – | – | – | Active | – | –
3 | O=C1C[C@@H](O)[C@H]2c3c(ccc(O)c31)-c1ccc(O)c3c1[C@H]2[C@H]1O[C@H]1C3=O | 50 | 90 | 97 | – | – | – | –
4 | O=C1C=C[C@H]2c3c(ccc(O)c31)-c1ccc(O)c3c1[C@H]2[C@H]1O[C@H]1C3=O | – | – | 33 | – | – | – | –
5 | O=C1CC[C@]2(O)c3c(ccc(O)c31)-c1ccc(O)c3c1[C@H]2[C@H]1O[C@H]1C3=O | 6.5 | 210 | – | – | – | 97 | –
6 | O=C1c2c(O)ccc3c2[C@H](c2ccc(O)c4c2[C@H]3[C@H]2O[C@H]2C4=O)[C@H]2O[C@@H]12 | 15 | 290 | 97 | – | – | – | Active

— ChEMBL document CHEMBL3351926, “Altertoxins with potent anti-HIV activity from Alternaria tenuissima QUE1Se, a fungal endophyte of Quercus emoryi” (Bioorg Med Chem, 2014)
